Test results published in ChEMBL document CHEMBL1157589, “Antifungal 3,5-disubstituted furanones: From 5-acyloxymethyl to 5-alkylidene derivatives” (Bioorg Med Chem, 2010).
In brackets after ≈: the same amount, converted by molar mass.

Assays:
[1] = test system: Clavispora lusitaniae; assay: Antifungal activity against Candida lusitaniae 2446/I after 24 hrs by microdilution method; assay type: functional
Procedure, shortened: (§1)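 Yeasts held on Sabouraud dextrose agar. MIC by NCCLS M27-A broth microdilution in RPMI 1640 with L-glutamine, buffered with 0.165 M MOPS to pH 7.0. Compounds in DMSO (≤2% final), twofold dilutions 500–0.48. Final inoculum 5 × 10³ ± 0.2 cfu mL⁻¹. Incubated at 35 °C; absorbance at 540 nm read at 24 and 48 h. MIC is 80% growth inhibition versus control; run twice in duplicate.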

[2] = test system: Nakaseomyces glabratus; assay: Antifungal activity against Candida glabrata 20/I after 24 hrs by microdilution method; assay type: functional; procedure, shortened: as §1
[3] = test system: Trichophyton mentagrophytes; assay: Antifungal activity against Trichophyton mentagrophytes 445 after 72 hrs by microdilution method; assay type: functional; conditions: Trichophyton mentagrophytes, 445, 72 h
Procedure, shortened: (§2)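 Dermatophyte held on Sabouraud dextrose agar. M27-A microdilution in MOPS-buffered (0.165 M, pH 7.0) RPMI 1640 with L-glutamine. DMSO ≤2% final; twofold dilutions 500–0.48. Inoculum 5 × 10³ ± 0.2 cfu mL⁻¹ final. Incubated at 35 °C; MIC read visually at 72 and 120 h as 80% inhibition of control growth; determined twice in duplicate.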

[4] = test system: Pichia kudriavzevii; assay: Antifungal activity against Candida krusei E28 after 24 hrs by microdilution method; assay type: functional; conditions: E28, 24 h; procedure, shortened: as §1
[5] = test system: Trichophyton mentagrophytes; assay: Antifungal activity against Trichophyton mentagrophytes 445 after 120 hrs by microdilution method; assay type: functional; conditions: Trichophyton mentagrophytes, 445, 120 h; procedure, shortened: as §2
[6] = test system: Candida albicans; assay: Antifungal activity against Candida albicans ATCC 90028 after 24 hrs by microdilution method; assay type: functional; conditions: ATCC 90028, 24 h; procedure, shortened: as §1
[7] = test system: Candida tropicalis; assay: Antifungal activity against Candida tropicalis 156 after 24 hrs by microdilution method; assay type: functional; conditions: Candida tropicalis, 156, 24 h; procedure, shortened: as §1
[8] = test system: Pichia kudriavzevii; assay: Antifungal activity against Candida krusei ATCC 6258 after 24 hrs by microdilution method; assay type: functional; conditions: ATCC 6258, 24 h; procedure, shortened: as §1
[9] = test system: Nakaseomyces glabratus; assay: Antifungal activity against Candida glabrata 20/I after 48 hrs by microdilution method; assay type: functional; procedure, shortened: as §1
[10] = test system: Candida albicans; assay: Antifungal activity against Candida albicans ATCC 44859 after 24 hrs by microdilution method; assay type: functional; conditions: ATCC 44859, 24 h; procedure, shortened: as §1
[11] = test system: HL-60; assay: Cytostatic activity against human HL60 cells after 72 hrs by XTT assay; assay type: functional, cell-based
Procedure, shortened: (§3)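 Leukemia cells (L1210 ATCC CCL 219, CCRF-CEM ATCC CCL 119, HL-60 ATCC CCL 240) grown in 24-well plates in RPMI 1640 with fetal calf serum. Growth assessed 72 h after drug addition. Viability measured by XTT spectrophotometric assay; potency given as IC50.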

[12] = test system: Trichosporon beigelii; assay: Antifungal activity against Trichosporon beigelii 1188 after 48 hrs by microdilution method; assay type: functional; conditions: Trichosporon beigelii, 1188, 48 h; procedure, shortened: as §1
[13] = test system: Pichia kudriavzevii; assay: Antifungal activity against Candida krusei ATCC 6258 after 48 hrs by microdilution method; assay type: functional; conditions: ATCC 6258, 48 h; procedure, shortened: as §1
[14] = test system: Candida albicans; assay: Antifungal activity against Candida albicans ATCC 44859 after 48 hrs by microdilution method; assay type: functional; conditions: ATCC 44859, 48 h; procedure, shortened: as §1
[15] = test system: Lichtheimia corymbifera; assay: Antifungal activity against Absidia corymbifera 272 after 48 hrs by microdilution method; assay type: functional; conditions: Lichtheimia corymbifera, 272, 48 h
Procedure, shortened: (§4)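 Filamentous strains held on Sabouraud dextrose agar. NCCLS M27-A broth microdilution in RPMI 1640 with L-glutamine and 0.165 M MOPS, pH 7.0. DMSO diluent ≤2% final; twofold dilutions 500–0.48. Inoculum 5 × 10³ ± 0.2 cfu mL⁻¹ final.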

[16] = test system: Candida albicans; assay: Antifungal activity against Candida albicans ATCC 90028 after 48 hrs by microdilution method; assay type: functional; conditions: ATCC 90028, 48 h; procedure, shortened: as §1
[17] = test system: Aspergillus fumigatus; assay: Antifungal activity against Aspergillus fumigatus 231 after 24 hrs by microdilution method; assay type: functional; conditions: Aspergillus fumigatus, 231, 24 h; procedure, shortened: as §4
[18] = test system: Candida parapsilosis; assay: Antifungal activity against Candida parapsilosis ATCC 22019 after 48 hrs by microdilution method; assay type: functional; conditions: Lodderomyces parapsilosis, ATCC 22019, 48 h; procedure, shortened: as §1
[19] = test system: Lichtheimia corymbifera; assay: Antifungal activity against Absidia corymbifera 272 after 24 hrs by microdilution method; assay type: functional; conditions: Lichtheimia corymbifera, 272, 24 h; procedure, shortened: as §4
[20] = test system: Candida parapsilosis; assay: Antifungal activity against Candida parapsilosis ATCC 22019 after 24 hrs by microdilution method; assay type: functional; conditions: Lodderomyces parapsilosis, ATCC 22019, 24 h; procedure, shortened: as §1
[21] = test system: Trichosporon beigelii; assay: Antifungal activity against Trichosporon beigelii 1188 after 24 hrs by microdilution method; assay type: functional; conditions: Trichosporon beigelii, 1188, 24 h; procedure, shortened: as §1
[22] = test system: Clavispora lusitaniae; assay: Antifungal activity against Candida lusitaniae 2446/I after 48 hrs by microdilution method; assay type: functional; procedure, shortened: as §1
[23] = test system: Pichia kudriavzevii; assay: Antifungal activity against Candida krusei E28 after 48 hrs by microdilution method; assay type: functional; conditions: E28, 48 h; procedure, shortened: as §1
[24] = test system: L1210; assay: Cytostatic activity against mouse L1210 cells after 72 hrs by XTT assay; assay type: functional, cell-based; procedure, shortened: as §3
[25] = test system: Candida tropicalis; assay: Antifungal activity against Candida tropicalis 156 after 48 hrs by microdilution method; assay type: functional; conditions: Candida tropicalis, 156, 48 h; procedure, shortened: as §1
[26] = test system: CCRF-CEM; assay: Cytostatic activity against human CCRF-CEM cells after 72 hrs by XTT assay; assay type: functional, cell-based; procedure, shortened: as §3
[27] = test system: HeLa S3; assay: Cytostatic activity against human HeLaS3 cells after 48 hrs by XTT assay
[28] = test system: Aspergillus fumigatus; assay: Antifungal activity against Aspergillus fumigatus 231 after 48 hrs by microdilution method; assay type: functional; conditions: Aspergillus fumigatus, 231, 48 h; procedure, shortened: as §4
[29] = Homo sapiens, CCRF-CEM, 72 h, read-out: IC50
[30] = Homo sapiens, HeLa S3, 48 h, read-out: IC50

O=C1OC(COc2ccc(C(=O)O)cc2)C=C1c1ccc(Br)cc1 (centres undefined)
MIC80 [1]: 3.9 µM (≈ 1.52 µg/mL) | MIC80 [2]: 0.97 µM (≈ 0.378 µg/mL) | MIC80 [3]: 0.97 µM (≈ 0.378 µg/mL) | MIC80 [4]: 7.81 µM (≈ 3.04 µg/mL) | MIC80 [5]: 0.97 µM (≈ 0.378 µg/mL) | MIC80 [6]: 0.97 µM (≈ 0.378 µg/mL) | MIC80 [7]: 3.9 µM (≈ 1.52 µg/mL) | MIC80 [8]: 7.81 µM (≈ 3.04 µg/mL) | MIC80 [9]: 1.95 µM (≈ 0.759 µg/mL) | MIC80 [10]: 0.48 µM (≈ 0.187 µg/mL) | IC50 ([11]; Homo sapiens, HL-60, 72 h, read-out: IC50): 19.4 µM | MIC80 [12]: 15.6 µM (≈ 6.08 µg/mL) | MIC80 [13]: 15.6 µM (≈ 6.08 µg/mL) | MIC80 [14]: 1.95 µM (≈ 0.759 µg/mL) | MIC80 [15]: 62.5 µM (≈ 24.3 µg/mL) | MIC80 [16]: 3.9 µM (≈ 1.52 µg/mL) | MIC80 [17]: 1.95 µM (≈ 0.759 µg/mL) | MIC80 [18]: 15.6 µM (≈ 6.08 µg/mL) | MIC80 [19]: 15.6 µM (≈ 6.08 µg/mL) | MIC80 [20]: 7.81 µM (≈ 3.04 µg/mL) | MIC80 [21]: 7.81 µM (≈ 3.04 µg/mL) | MIC80 [22]: 7.81 µM (≈ 3.04 µg/mL) | MIC80 [23]: 15.6 µM (≈ 6.08 µg/mL) | IC50 ([24]; Mus musculus, L1210, 72 h, read-out: IC50): 12.3 µM | MIC80 [25]: 7.81 µM (≈ 3.04 µg/mL) | IC50 [26, 29]: 8.7 µM | IC50 [27, 30]: 2.69 µM | MIC80 [28]: 3.9 µM (≈ 1.52 µg/mL)

CCOCC1C=C(c2ccc(Br)cc2)C(=O)O1 (centres undefined)
MIC80 [1]: 125 µM (≈ 37.1 µg/mL) | MIC80 [2]: 62.5 µM (≈ 18.6 µg/mL) | MIC80 [3]: 15.6 µM (≈ 4.64 µg/mL) | MIC80 [4]: 250 µM (≈ 74.3 µg/mL) | MIC80 [5]: 15.6 µM (≈ 4.64 µg/mL) | MIC80 [6]: 125 µM (≈ 37.1 µg/mL) | MIC80 [7]: 250 µM (≈ 74.3 µg/mL) | MIC80 [8]: 250 µM (≈ 74.3 µg/mL) | MIC80 [9]: 62.5 µM (≈ 18.6 µg/mL) | MIC80 [10]: 31.2 µM (≈ 9.29 µg/mL) | IC50 ([11]; hl-60): Not Active | MIC80 [12]: 250 µM (≈ 74.3 µg/mL) | MIC80 [13]: 250 µM (≈ 74.3 µg/mL) | MIC80 [14]: 62.5 µM (≈ 18.6 µg/mL) | MIC80 [15]: 125 µM (≈ 37.1 µg/mL) | MIC80 [16]: 125 µM (≈ 37.1 µg/mL) | MIC80 [17]: 62.5 µM (≈ 18.6 µg/mL) | MIC80 [18]: 250 µM (≈ 74.3 µg/mL) | MIC80 [19]: 125 µM (≈ 37.1 µg/mL) | MIC80 [20]: 125 µM (≈ 37.1 µg/mL) | MIC80 [21]: 125 µM (≈ 37.1 µg/mL) | MIC80 [22]: 250 µM (≈ 74.3 µg/mL) | MIC80 [23]: 250 µM (≈ 74.3 µg/mL) | IC50 ([24]; l1210): Not Active | MIC80 [25]: 250 µM (≈ 74.3 µg/mL) | IC50 [26, 29]: 9.82 µM | IC50 [27, 30]: 1.94 µM | MIC80 [28]: 125 µM (≈ 37.1 µg/mL)

O=C1O/C(=C\c2ccccc2)C=C1c1ccc(Br)cc1
MIC80 [1]: > 125 µM | MIC80 [2]: > 125 µM | MIC80 [3]: > 125 µM | MIC80 [4]: > 125 µM | MIC80 [5]: > 125 µM | MIC80 [6]: > 125 µM | MIC80 [7]: > 125 µM | MIC80 [8]: > 125 µM | MIC80 [9]: > 125 µM | MIC80 [10]: > 125 µM | IC50 ([11]; hl-60): Not Active | MIC80 [12]: > 125 µM | MIC80 [13]: > 125 µM | MIC80 [14]: > 125 µM | MIC80 [15]: > 125 µM | MIC80 [16]: > 125 µM | MIC80 [17]: > 125 µM | MIC80 [18]: > 125 µM | MIC80 [19]: > 125 µM | MIC80 [20]: > 125 µM | MIC80 [21]: > 125 µM | MIC80 [22]: > 125 µM | MIC80 [23]: > 125 µM | IC50 ([24]; l1210): Not Active | MIC80 [25]: > 125 µM | IC50 ([26]; ccrf-cem): Not Active | IC50 ([27]; hela s3): Not Active | MIC80 [28]: > 125 µM
